Compound activity as filed in PubChem.
EphB4 antag: EphB4-ephrin-B2 interaction antagonists, primary screen, biochemical, TNYL-RAW peptide probe, fluorescence polarization | EphB4 LBD / TNYL-RAW-Alexa532 peptide | AID 720, 2007 | inhibition, % at 7 µM | 0.15% of 97,000 active;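 active = inhibition above the screen-wide mean inhibition plus 3 SD, cut at about 15% in these data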
PostGolgi ctrl: growth inhibition of yeast control strain, primary screen, counter-screen for post-Golgi transport modulator project. 5% of 98,000 active. efflux-deficient yeast background strain, growth absorbance A615, 16 h. inhibition, % at 10 µM
PLK1 inh: human PLK1 kinase inhibitors, primary screen, biochemical, TR-FRET; 0.53% of 97,000 active; Serine/threonine-protein kinase PLK1 (Homo sapiens), P53350; recombinant PLK1 kinase, TR-FRET peptide phosphorylation; inhibition, % at 10 µM;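 active = inhibition of 50% or more in the single-concentration screen; inactive = inhibition below 50%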
PostGolgi yeast: phenotypic screen on post-Golgi transport, primary screen. 0.9% of 98,000 active. inhibition, % at 10 µM. post-Golgi transport phenotypic cell assay. AID 739, 2007;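 note: yeast cells grown in 1536-well plates; yeast grown about 18 h at 30C before absorbance read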
PLK1 PBD inh: Plk1 polo box domain binding inhibitors, primary screen, biochemical, fluorescence polarization; Serine/threonine-protein kinase PLK1 (Homo sapiens), P53350; Plk1 PBD phosphopeptide binding; 0.13% of 97,000 active; AID 693, 2007; inhibition, %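 (tested at about 20 µM)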; in the data active = inhibition above about 34%, passing the limit was not always enough
HIV Rev-RRE inh: HIV-1 Rev-RRE binding inhibitors, primary screen, biochemical, FRET, protein-RNA interaction. P05866. Rev peptide-RRE RNA binding. inhibition, % at 8 µM. 0.79% of 97,000 active;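 active = inhibition above the screen-wide mean plus 3 SD, cut at about 35% in these data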
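Test system – labelled RRE RNA duplex and labelled Rev peptide · Reagent – labelled Rev peptide · Doses – one concentration, 8 µM nominal · Incubation – 5 + 15 min at 25 °C · Signal – FRET fluorescence readout · Read-out basis – % inhibition of FRET ratio versus controls · Control set – DMSO wells as 0% and neomycin B wells as 100% inhibition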
Numbers stand for hits; n = inactive; x = not tested or not shown; [ ] = dose if it differs, or a comment. This is a sample that favours compounds with a hit; in the whole collection about 6.4% have one here. Cut-off read from the data, not from the text of the source, unless noted: active = inhibition above about 30%; inactive = the rest.

SMILES	EphB4 antag	PostGolgi ctrl	PLK1 inh	PostGolgi yeast	PLK1 PBD inh	HIV Rev-RRE inh
COCCNC(=S)NC12CC3CC(CC(C3)C1)C2	n	n	n	n	n	n
Cc1nnc2n(Cc3ccccc3)c(=O)c3c4c(sc3n12)COC(C(C)C)C4 (centres undefined)	n	71.2	n	n	n	n
CC1=CC(C)(C)N(S(=O)(=O)c2ccc(C)cc2)c2ccc(C)cc21	n	60	n	n	n	n
COc1ccc(N(C(=O)c2ccccc2OC(C)=O)C(C)C2CC2)cc1 (centres undefined)	n	n	n	n	n	n
Cc1cccc(N2CCN(C(=O)C(C)n3nc(C)n4c(cc5occc54)c3=O)CC2)c1C (centres undefined)	n	n	n	n	n	n
Cc1ccc(OCCNC(=O)c2ccco2)cc1C	n	n	n	n	n	n
O=S(=O)(Nc1cccnc1)c1ccc(Cl)c(C(F)(F)F)c1	n	n	n	n	n	n
O=C(NNC(=O)C1CCCO1)c1ccc(Cl)cc1 (centres undefined)	n	n	n	n	n	n
CCC/C(O)=N\S(=O)(=O)c1ccc(N=NN(C)C)cc1	n	x	n	x	n	n
CCN(CC)Cc1nc2c(c(=O)[nH]1)C1(CCCCC1)Cc1ccccc1-2	n	31.5	n	n	n	n
Cc1cc(NS(=O)(=O)c2ccc(NC(=O)c3ccoc3C)cc2)nc(C)n1	n	n	n	n	n	n
Cc1ccc(-n2c(Cc3cccn3C)nnc2SCC(=O)N2CCc3ccccc32)cc1	n	45	n	n	n	n
N#CC(C(=O)C12CC3CC(CC(C3)C1)C2)c1nc2ccccc2[nH]1 (centres undefined)	n	74	n	n	n	n
C/C(=N\O)c1ccc2c3ccccc3n(C)c2c1	n	30.8	n	n	n	n
CC(C)CNC(=O)c1ccc(COc2ccc(Cl)cc2Cl)o1	n	32.3	n	n	n	n
Cc1cc(C)nc(NC(=O)CSc2nc3cc(Cl)ccc3s2)n1	n	35.6	n	n	n	n
C=CCn1c(COc2cccc3ccc(C)nc23)nnc1SCC(N)=O	n	n	n	n	n	n
O=C(NC1CCCCC1)C(c1cccs1)N(C(=O)Cc1c[nH]c2ccccc12)c1ccc(F)cc1 (centres undefined)	n	47.7	n	n	n	n
CCOC(=O)CCC(=O)N1CCNC(=O)C1	x	n	x	n	x	x
CCOC(=O)C1Cn2c(nc3c(c2=O)C(C)(C)Cc2ccccc2-3)S1 (centres undefined)	n	32	n	n	n	n
Cc1ccc(-c2csc3ncnc(SCC(=O)NCc4ccc5c(c4)OCO5)c23)cc1	n	42.9	n	n	n	n
CSc1ccccc1NC(=O)Nc1cccc(Cl)c1Cl	n	n	n	n	n	n
COc1ccc(NC(=O)COC(=O)c2c3c(nc4ccccc24)CCCC3)cc1	n	34	n	n	n	n
O=C(CSc1nc2cc(Cl)ccc2s1)c1cc2ccccc2o1	n	n	n	n	n	68.3
CCCOc1ccc(C(=O)NNC(=S)NC(=O)CC)cc1	n	98.9	n	76.1	n	n
SMILES	EphB4 antag	PostGolgi ctrl	PLK1 inh	PostGolgi yeast	PLK1 PBD inh	HIV Rev-RRE inh
CCOC(=O)N1CCC(N2Cc3cccc(C(=O)Nc4ccc(OC)c(OC)c4)c3C2=O)CC1	n	37	n	n	n	n
CC(=O)NC(CCS(C)(=O)=O)C(=O)Nc1ccccc1Cl (centres undefined)	n	n	n	n	n	n
O=C(CCn1c(=O)c2ccccc2n(CC(=O)NC2CCCC2)c1=O)NCCc1ccc(Cl)cc1	n	n	n	n	n	n
Cc1cc(C)c(Cc2c(C)nc3c(C(=O)NCc4ccco4)cnn3c2C)c(C)c1	n	44	n	n	n	n
O=c1c2c(nc3n1CCCCC3)-c1ccccc1CC21CCCC1	n	46.2	n	n	n	n
COCCNC(=O)Cn1cc2c(n1)CCC(C)C2 (centres undefined)	x	n	n	n	n	x
O=C(NNC(=O)C1CC(c2cccnc2)=NO1)Nc1cccc(F)c1 (centres undefined)	n	n	n	n	n	n
CCN1CCc2c(C#N)c(N3CCCCC3)nc(NCc3ccccc3)c2C1	n	n	n	n	n	n
